Experimental data of several laboratories.
Each line is one published result; the experiments were not run side by side.
Read-out: cell growth or viability

CCC(=O)Nc1cc(Nc2nc(N3CCc4sccc4C3)c3cccnc3n2)c(OC)cc1N1CCC(N(C)C)CC1 — IC50 (NCI-H1975; MTT): 0.81 µM
Cc1ncn2c(=O)n(C)nnc12 — IC50 (T98G; resazurin; 7 days): 6 µM
C=CC(=O)Nc1cccc(Nc2nc(Nc3ccc(OCCOC)cc3)ncc2F)c1 — IC50 (NCI-H1975): 1.27 µM
Cc1[nH]c(C)c(-c2ccc(-c3ccc(F)cc3)cc2)c(=O)c1Br — IC50 (HEK293): > 10 µM
COc1cc2c(Nc3ccc(Cl)c(Cl)c3F)ncnc2cc1OC[C@@H]1C[C@@H]2CN(C)C[C@@H]2C1 — IC50 (GBM6; ATP luminescence; 18 days; 3D culture): 0.102 µM
CC(C)[C@H](N)C(=O)N1CCC[C@H]1B(O)O — IC50 (SET-2; ATP luminescence; 48 h): 0.006 µM
Cc1[nH]cc(Br)c(=O)c1-c1ccc(Oc2ccc(OC(F)(F)F)cc2)cc1 — IC50 (HEK293): > 10 µM
C=C(Cl)C(=O)Nc1cc(Nc2nc(Nc3cnn(C)c3)c3sccc3n2)c(OC)cc1N(C)CCN(C)C — IC50 (NCI-H1975; MTT): 0.023 µM
O=C1NC(=NCc2cccs2)S/C1=C\c1ccc2ncccc2c1 — IC50 (SK-MEL-28): > 10 µM
C=C(Cl)C(=O)Nc1cc(Nc2nc(N3CCSCC3)c3sccc3n2)c(OC)cc1N(C)CCN(C)C — IC50 (NCI-H1975; MTT): 0.165 µM
C=CC(=O)Nc1cccc(N2C(=O)OC(C)c3cnc(Nc4ccc(N5CCN(C)CC5)cc4OC)nc32)c1 (centres unmarked) — IC50 (TMD8; CCK-8; 72 h): 0.028 µM
COC(=O)c1cc2ccc(O)cc2oc1=O — IC50 (HEK293; MTT; 36 h): > 20 µM
Cn1nnc2c(Cl)ncn2c1=O — IC50 (T98G; resazurin; 7 days): 60 µM
CCCCCCCc1[nH]c2ccccc2c(=O)c1C — IC50 (HEK293): > 10 µM
C=CC(=O)Nc1cc(Nc2nc(N3CCc4sccc4C3)c3sccc3n2)c(OC)cc1N1CCN(C)CC1 — IC50 (NCI-H1975; MTT): 6.65 µM
Cc1cc(C)c2cc(CNCCCNc3nc4ccccc4[nH]3)[nH]c2c1 — IC50 (HEK293): > 10 µM
C=CCC[C@@H]1NC(=O)[C@H]2CCCN2C(=O)[C@H](Cc2ccccc2)NC(=O)C(C)(C)NC1=O — IC50 (HEK293; XTT): > 100 µM
Cc1cc(=O)c2cc(-c3ccc(OC(F)(F)F)cc3)ccc2[nH]1 — IC50 (HEK293): > 10 µM
C=CC(=O)Nc1cc(Nc2nc(N3CCc4sccc4C3)c3cccnc3n2)c(OC)cc1N(C)C — IC50 (NCI-H1975; MTT): > 50 µM
O=c1cc(CCl)c2ccc(O)cc2o1 — IC50 (HEK293; MTT; 36 h): 15.8 µM
Cc1[nH]c(C)c(-c2ccc(-c3cccc(C(F)(F)F)c3)nc2)c(=O)c1Br — IC50 (HEK293): > 10 µM
CC(=O)SCc1cc(=O)oc2cc(O)ccc12 — IC50 (HEK293; MTT; 36 h): > 20 µM
Cc1cc(=O)c(-c2ccc(OCc3ccc(OC(F)(F)F)cc3)cc2)c(C)[nH]1 — IC50 (HEK293): > 10 µM
C=CC(=O)Nc1cc(Nc2nc(N3CCOCC3)c3sccc3n2)c(OC)cc1N(C)CCN(C)C — IC50 (NCI-H1975; MTT): 37.5 µM
Cc1[nH]c(C)c(-c2ccc(-c3ccccc3C(F)(F)F)nc2)c(=O)c1Br — IC50 (HEK293): > 10 µM
C/C=C/C(=O)Nc1cc(Nc2nc(Nc3cnn(C)c3)c3sccc3n2)c(OC)cc1N(C)CCN(C)C — IC50 (NCI-H1975; MTT): 3.07 µM
